# Assay results pooled from the literature.
# Lines come from different studies, so protocols differ.
# Target: Cyclin-dependent kinase 11B (CDK11B, Homo sapiens, UniProt P21127)
# Technique: competition with immobilised ligand
Structure (SMILES),test,setting,remaining binding
N[C@@H]1CCN(c2nccc(-c3cnn4ncccc34)n2)C1,binding,1 µM,100%
CNC(=O)[C@@H]1CC[C@@H](n2c(-c3ccc4cnccc4c3)nc3ccc(C(=O)NCc4cccc(C(N)=O)c4)cc32)C1,binding,1 µM,100%
Cc1nc(Cc2cccc(C(F)(F)F)c2)sc1-c1ccc(C(N)=O)nc1,cell-free assay,1 µM,97%
FC(F)(F)Oc1cccc(-c2cnc3ccc(-c4ccncc4)nn23)c1,cell-free assay,5 µM,100%
O=C(NCCCN1CCOCC1)c1ccc(Nc2nccc(-c3cc4ccccc4s3)n2)cc1,binding,1 µM,57%
C[C@@H]1CCN(c2nccc(-c3cnn4ncccc34)n2)C1,binding,1 µM,97%
O=C(Nc1c[nH]nc1C(=O)NC1CCNCC1)c1cc(F)cc(F)c1,binding,1 µM,86%
CN(c1ccnc(CNc2nc(Nc3ccc4c(c3)CC(=O)N4)ncc2C(F)(F)F)n1)S(C)(=O)=O,cell-free assay,1 µM,91%
C=CC(=O)N1CCC(C(=O)NCC(=O)N2CCN(c3nc(-c4cnc(N)nc4C(F)F)nc(N4CCOCC4)n3)CC2)CC1,binding,1 µM,100%
c1cnn2ncc(-c3ccnc(N4CCC45COC5)n3)c2c1,binding,1 µM,91%
O=C(c1ccc(Nc2ncc(Cl)c(-c3ccc(Cl)s3)n2)cc1)N1CCC(N2CCCC2)CC1,binding,1 µM,46%
CSc1cccnc1N1CCN(Cc2nc3ccccc3[nH]2)CC1,cell-free assay,1 µM,100%
COc1ccnn2ncc(-c3ccnc(N(C)C)n3)c12,binding,1 µM,100%
C[C@@H](c1ccc(-n2cnc3c(N)ncnc32)cc1)N1CCc2nn(C)c(Cc3ccccc3)c2C1=O,binding,0.1 µM,86%
CNCc1ccccc1-c1csc([C@H](C)Nc2nc(C)nc3cc(OC)c(OC)cc23)c1,cell-free assay,1 µM,100%
COc1ncc2cc3ccccc3nc2c1C#N,cell-free assay,5 µM,100%
Cc1cnn2ncc(-c3ccnc(N(C)C)n3)c2c1,binding,1 µM,95%
Cc1c(NC(=O)c2cc(C(N)=O)nc3cc(F)ccc23)c(C(F)(F)F)nn1Cc1ccc(C#N)cc1,cell-free assay,1 µM,94%
O=C(c1ccc(Nc2nccc(-c3cc4ccccc4s3)n2)cc1)N1CCC(N2CCCC2)CC1,binding,1 µM,71%
CN(C)C(=O)Cn1cc(-c2nc([C@@](C)(c3ccc(-c4cnc(N)nc4)cc3)C3CC3)no2)cn1,cell-free assay,1 µM,79%
CN(CCCC(F)(F)F)c1nccc(-c2cnn3ncccc23)n1,binding,1 µM,94%
